The source made the active and inactive calls. No cut-off for these calls is given here.

One test relates to Human adenovirus D37. Briefly: Inhibition of [35S]labeled Human adenovirus type 37 virions binding to human corneal epithelial cells by liquid scintillation counting. The class given is functional, organism-based. The settings on record: Cornea, Epithelial cell. The method, boiled down: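 ³⁵S-labeled Ad37 virions preincubated with ligand before being added to HCE cells. After incubation, unbound virions washed away and cell-associated radioactivity measured. Each run used a duplicate dilution series (2, 4, 8 and 16 mM), averaged from duplicates. Experiment repeated three times; large variation allowed only a rough activity estimate.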
For the compound `CO[C@@]1(C(=O)O)C[C@H](O)[C@@H](NC(=O)c2ccccc2)[C@H]([C@H](O)[C@H](O)CO)O1`, the result was Active.
Same read-out and setting: the value for `O=C(CO)N[C@H]1[C@H]([C@H](O)[C@H](O)CO)O[C@](O)(C(=O)O)C[C@@H]1O` was “inactive”.
The same measure, in the same setting: the value for `COC(=O)N[C@H]1[C@H]([C@H](O)[C@H](O)CO)O[C@](OC)(C(=O)O)C[C@@H]1O` was “Active”; that for `CCCCC(=O)N[C@H]1[C@H]([C@H](O)[C@H](O)CO)O[C@](OC)(C(=O)O)C[C@@H]1O` was “inactive”.
The same measure, in the same setting: in the case of `CC(=O)N[C@H]1[C@H]([C@@H](O)[C@@H](O)CO)O[C@@](O)(C(=O)O)C[C@@H]1O` it was “Active”; in that of `CCC(=O)N[C@H]1[C@H]([C@H](O)[C@H](O)CO)O[C@](OC)(C(=O)O)C[C@@H]1O`, “Active”; in that of `CCCC(=O)N[C@H]1[C@H]([C@H](O)[C@H](O)CO)O[C@](OC)(C(=O)O)C[C@@H]1O`, “inactive”.
In the case of `CO[C@@]1(C(=O)O)C[C@H](O)[C@@H](NC(=O)C(C)C)[C@H]([C@H](O)[C@H](O)CO)O1`, the result was inactive.
On the same count and under the same terms, in the case of `CO[C@@]1(C(=O)O)C[C@H](O)[C@@H](NC(=O)OC(C)(C)C)[C@H]([C@H](O)[C@H](O)CO)O1` it was “inactive”; in that of `CNC(=O)N[C@H]1[C@H]([C@H](O)[C@H](O)CO)O[C@](OC)(C(=O)O)C[C@@H]1O`, “inactive”.

The subject of a further test is Human adenovirus D37. In words: Antiviral activity against Human adenovirus type 37 virions assessed as inhibition of viral infection in human corneal epithelial cells preincubated for 1 hr. It counts as functional, organism-based. The settings on record: Cornea, Epithelial cell. The method in brief: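 Unlabeled Ad37 virions preincubated with a dilution series of ligand, then incubated with HCE cells. Unbound virions washed off; cell-associated virions allowed to infect. Infected cells stained with rabbit polyclonal anti-Ad37 serum and FITC-conjugated swine anti-rabbit IgG, then counted as fluorescent focus units under an immunofluorescence microscope. Duplicates within one experiment; experiment repeated twice.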
Take `CO[C@@]1(C(=O)O)C[C@H](O)[C@@H](NC(=O)c2ccccc2)[C@H]([C@H](O)[C@H](O)CO)O1`: the result was inactive.
Same read-out and setting: in the case of `COC(=O)N[C@H]1[C@H]([C@H](O)[C@H](O)CO)O[C@](OC)(C(=O)O)C[C@@H]1O` it was “Dose-dependent effect”; in that of `CC(=O)N[C@H]1[C@H]([C@@H](O)[C@@H](O)CO)O[C@@](O)(C(=O)O)C[C@@H]1O`, “Dose-dependent effect”.
On the same count and under the same terms, in the case of `CCC(=O)N[C@H]1[C@H]([C@H](O)[C@H](O)CO)O[C@](OC)(C(=O)O)C[C@@H]1O` it was “Dose-dependent effect”; in that of `CCCC(=O)N[C@H]1[C@H]([C@H](O)[C@H](O)CO)O[C@](OC)(C(=O)O)C[C@@H]1O`, “inactive”.
`CO[C@@]1(C(=O)O)C[C@H](O)[C@@H](NC(=O)C(C)C)[C@H]([C@H](O)[C@H](O)CO)O1`: the outcome was inactive.

The record behind these values is ChEMBL document CHEMBL1136953, “Design, synthesis, and evaluation of N-acyl modified sialic acids as inhibitors of adenoviruses causing epidemic keratoconjunctivitis” (J Med Chem, 2009).
